Experimental data as given in ChEMBL document CHEMBL1145811, “Synthesis and antibacterial activity of a novel series of acylides: 3-O-(3-pyridyl)acetylerythromycin A derivatives” (J Med Chem, 2003).
In brackets after ≈: the same amount, converted by molar mass.

How the values were obtained:
Format in all cases: functional
Staphylococcus aureus [1] = experiment: In vitro minimum inhibitory concentration for antibacterial activity against Staphylococcus aureus B1 (inducibly MLSb-resistant strain encoded by the erm(C) gene)
Outline: (§1)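 Agar dilution MIC determined by the Japan Society of Chemotherapy standard method for aerobic bacteria.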

Streptococcus pneumoniae [2] = experiment: In vitro minimum inhibitory concentration for antibacterial activity against Streptococcus pneumoniae 210 (efflux-resistant strain encoded by the mef(A) gene); outline: as §1
Staphylococcus aureus [3] = experiment: In vitro minimum inhibitory concentration for antibacterial activity against erythromycin-susceptible strain Staphylococcus aureus […]
Outline: (§2)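 MIC by agar dilution following the Japan Society of Chemotherapy standard method for aerobic bacteria. S. aureus 209P-JC and S. pneumoniae IID553 are erythromycin-susceptible strains.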

Haemophilus influenzae [4] = experiment: In vitro minimum inhibitory concentration for antibacterial activity against Haemophilus influenzae ATCC 43095 (ampicillin-susceptible strain that does not produce beta-lactamase); outline: as §1
Streptococcus pneumoniae [5] = experiment: In vitro minimum inhibitory concentration for antibacterial activity against erythromycin susceptible strain Streptococcus pneumoniae IID553
Streptococcus pneumoniae [6] = experiment: In vitro minimum inhibitory concentration for antibacterial activity against erythromycin-susceptible strain Streptococcus pneumoniae IID553; outline: as §2
Streptococcus pneumoniae [7] = experiment: In vitro minimum inhibitory concentration for antibacterial activity against Streptococcus pneumoniae 211 (MLSb-resistant strain encoded by the erm(B) gene); outline: as §1
Mus musculus [8] = experiment: Effective dose in vivo, in mouse inoculated intraperitoneally with 5.80*10e7 CFU of erythromycin susceptible strain Staphylococcus aureus Smith; settings: ip
Outline: (§3)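 Mouse protection test: mice were infected intraperitoneally with erythromycin-susceptible S. aureus Smith or S. pneumoniae IID553. Compounds were given orally 1 h after inoculation.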

Staphylococcus aureus [9] = experiment: In vitro minimum inhibitory concentration for antibacterial activity against Staphylococcus aureus SR138 (constitutively MLSb-resistant strain encoded by the erm(A) gene); outline: as §1
Mus musculus [10] = experiment: Effective dose in vivo, in mouse inoculated intraperitoneally with 1.47*10e3 CFU of erythromycin susceptible strain Streptococcus pneumoniae IID553; settings: ip; outline: as §3
Haemophilus influenzae [11] = experiment: In vitro minimum inhibitory concentration for antibacterial activity against Haemophilus influenzae ATCC 33533 (ampicillin-resistant strain that produces beta-lactamase); outline: as §1
Staphylococcus aureus [12] = experiment: In vitro minimum inhibitory concentration for antibacterial activity against erythromycin susceptible strain Staphylococcus aureus Smith
Mus musculus [13] = experiment: Effective dose in vivo, in mouse inoculated intraperitoneally with 5.09*10e7 CFU of erythromycin susceptible strain Staphylococcus aureus Smith; settings: ip; outline: as §3
Mus musculus [14] = experiment: Effective dose in vivo, in mouse inoculated intraperitoneally with 7.05*10e2 CFU of erythromycin susceptible strain Streptococcus pneumoniae IID553; settings: ip; outline: as §3
Mus musculus [15] = experiment: Survival rate of mouse inoculated intraperitoneally with 5.05*10e7 CFU of erythromycin-susceptible strain Streptococcus pneumoniae IID553 after treatment with 3 mg of compound
Outline: (§4)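 Mouse protection test: mice were infected intraperitoneally with 5.05 × 10^7 CFU/mouse, then given the macrolide orally 1 h after inoculation. Survival was recorded as the read-out.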

Mus musculus [16] = experiment: Survival rate of mouse inoculated intraperitoneally with 5.05*10e7 CFU of erythromycin-susceptible strain Streptococcus pneumoniae IID553 after treatment with 0.3 mg of compound; outline: as §4

Work on CC[C@H]1OC(=O)[C@H](C)[C@@H](OC(=O)Cc2cccnc2)[C@H](C)[C@@H](OC2O[C@H](C)C[C@H](N(C)C)[C@H]2O)[C@@](C)(O)C[C@@H](C)/C(=N\O)[C@H](C)[C@H]2OC(=O)O[C@@]21C (stereo partly specified) yielded an MIC (Staphylococcus aureus [1]) of 0.39 µg/mL (≈ 0.53 µM), an MIC (Streptococcus pneumoniae [2]) of 0.1 µg/mL (≈ 0.136 µM) and an MIC (Staphylococcus aureus [3]) of 0.39 µg/mL (≈ 0.53 µM). The MIC (Haemophilus influenzae [4]) was 3.13 µg/mL (≈ 4.25 µM), the MIC (Streptococcus pneumoniae [5]) was 0.025 µg/mL (≈ 0.034 µM) and the MIC (Streptococcus pneumoniae [6]) was 0.025 µg/mL (≈ 0.034 µM). The MIC (Streptococcus pneumoniae [7]) was > 100 µg/mL, the ED50 (Mus musculus [8]) was 51.6 mg/kg and the MIC (Staphylococcus aureus [9]) was > 100 µg/mL. It also gave an ED50 (Mus musculus [10]) of 142 mg/kg, an MIC (Haemophilus influenzae [11]) of 3.13 µg/mL (≈ 4.25 µM) and an MIC (Staphylococcus aureus [12]) of 0.2 µg/mL (≈ 0.272 µM).
CC[C@H]1OC(=O)[C@H](C)[C@@H](OC(=O)Cc2cccnc2)[C@H](C)[C@@H](OC2O[C@H](C)C[C@H](N(C)C)[C@H]2O)[C@@](C)(OC)C[C@@H](C)/C(=N\O)[C@H](C)[C@H]2OC(=O)O[C@@]21C (stereo partly specified) was tested, and the MIC (Staphylococcus aureus [1]) was 0.39 µg/mL (≈ 0.52 µM), the MIC (Streptococcus pneumoniae [2]) was 0.1 µg/mL (≈ 0.133 µM) and the MIC (Staphylococcus aureus [3]) was 0.2 µg/mL (≈ 0.267 µM). It also gave an MIC (Haemophilus influenzae [4]) of 3.13 µg/mL (≈ 4.17 µM), an MIC (Streptococcus pneumoniae [5]) of 0.025 µg/mL (≈ 0.0333 µM) and an MIC (Streptococcus pneumoniae [6]) of 0.025 µg/mL (≈ 0.0333 µM). For the same compound, the MIC (Streptococcus pneumoniae [7]) was > 100 µg/mL, the ED50 (Mus musculus [8]) was 27.6 mg/kg and the MIC (Staphylococcus aureus [9]) was > 100 µg/mL. For the same compound, the ED50 (Mus musculus [10]) was 47.4 mg/kg, the MIC (Haemophilus influenzae [11]) was 6.25 µg/mL (≈ 8.33 µM) and the MIC (Staphylococcus aureus [12]) was 0.39 µg/mL (≈ 0.52 µM).
For CC[C@H]1OC(=O)[C@H](C)[C@@H](O[C@H]2C[C@@](C)(OC)[C@@H](O)[C@H](C)O2)[C@H](C)[C@@H](O[C@@H]2O[C@H](C)C[C@H](N(C)C)[C@H]2O)[C@](C)(O)C[C@@H](C)C(=O)[C@H](C)[C@@H](O)[C@]1(C)O [ERYTHROMYCIN], the MIC (Streptococcus pneumoniae [5]) was 0.1 µg/mL (≈ 0.136 µM), the ED50 (Mus musculus [13]) was 56.6 mg/kg and the ED50 (Mus musculus [14]) was 111 mg/kg. It also gave an MIC (Staphylococcus aureus [12]) of 0.2 µg/mL (≈ 0.273 µM).
In the case of CC[C@H]1OC(=O)[C@H](C)[C@@H](OC(=O)Cc2ccc([N+](=O)[O-])cc2)[C@H](C)[C@@H](O[C@@H]2O[C@H](C)C[C@H](N(C)C)[C@H]2O)[C@@](C)(OC)C[C@@H](C)C(=O)[C@H](C)[C@@H](O)[C@]1(C)O, the MIC (Staphylococcus aureus [1]) was 0.39 µg/mL (≈ 0.518 µM), the MIC (Streptococcus pneumoniae [2]) was 0.2 µg/mL (≈ 0.266 µM) and the MIC (Staphylococcus aureus [3]) was 0.2 µg/mL (≈ 0.266 µM). For the same compound, the MIC (Haemophilus influenzae [4]) was 50 µg/mL (≈ 66.4 µM), the MIC (Streptococcus pneumoniae [5]) was 0.1 µg/mL (≈ 0.133 µM) and the MIC (Streptococcus pneumoniae [6]) was 0.2 µg/mL (≈ 0.266 µM). The MIC (Streptococcus pneumoniae [7]) was > 100 µg/mL, the MIC (Staphylococcus aureus [9]) was > 100 µg/mL and the ED50 (Mus musculus [10]) was 39.1 mg/kg. For the same compound, the MIC (Haemophilus influenzae [11]) was 50 µg/mL (≈ 66.4 µM) and the MIC (Staphylococcus aureus [12]) was 0.39 µg/mL (≈ 0.518 µM).
In the case of CC[C@H]1OC(=O)[C@H](C)[C@@H](O[C@H]2C[C@@](C)(OC)[C@@H](O)[C@H](C)O2)[C@H](C)[C@@H](O[C@@H]2O[C@H](C)C[C@H](N(C)C)[C@H]2O)[C@](C)(O)C[C@@H](C)CN(C)[C@H](C)[C@@H](O)[C@]1(C)O [AZITHROMYCIN], the MIC (Staphylococcus aureus [1]) was > 100 µg/mL, the MIC (Streptococcus pneumoniae [2]) was 0.78 µg/mL (≈ 1.04 µM) and the MIC (Staphylococcus aureus [3]) was 0.39 µg/mL (≈ 0.521 µM). For the same compound, the MIC (Haemophilus influenzae [4]) was 1.56 µg/mL (≈ 2.08 µM), the MIC (Streptococcus pneumoniae [5]) was 0.1 µg/mL (≈ 0.134 µM) and the ED50 (Mus musculus [13]) was 15.7 mg/kg. The ED50 (Mus musculus [14]) was 13.9 mg/kg, the MIC (Streptococcus pneumoniae [6]) was 0.1 µg/mL (≈ 0.134 µM) and the MIC (Streptococcus pneumoniae [7]) was > 100 µg/mL. For the same compound, the MIC (Staphylococcus aureus [9]) was > 100 µg/mL, the Survival rate (Mus musculus [15]) was 100% and the Survival rate (Mus musculus [16]) was 50%. It also gave an MIC (Haemophilus influenzae [11]) of 1.56 µg/mL (≈ 2.08 µM) and an MIC (Staphylococcus aureus [12]) of 0.78 µg/mL (≈ 1.04 µM).
In the case of CC[C@H]1OC(=O)[C@H](C)[C@@H](OC(=O)Cc2ccccc2)[C@H](C)[C@@H](O[C@@H]2O[C@H](C)C[C@H](N(C)C)[C@H]2O)[C@@](C)(OC)C[C@@H](C)C(=O)[C@H](C)[C@@H](O)[C@]1(C)O, the MIC (Staphylococcus aureus [1]) was 6.25 µg/mL (≈ 8.83 µM), the MIC (Streptococcus pneumoniae [2]) was 0.78 µg/mL (≈ 1.1 µM) and the MIC (Staphylococcus aureus [3]) was 1.56 µg/mL (≈ 2.2 µM). The MIC (Haemophilus influenzae [4]) was 100 µg/mL (≈ 141 µM), the MIC (Streptococcus pneumoniae [6]) was 0.78 µg/mL (≈ 1.1 µM) and the MIC (Streptococcus pneumoniae [7]) was > 100 µg/mL. The MIC (Staphylococcus aureus [9]) was > 100 µg/mL and the MIC (Haemophilus influenzae [11]) was 100 µg/mL (≈ 141 µM).
